Molecules are shown by their SMILES. The source made the active and inactive calls. The calls are words filed in the database; no cut-off is given here.

In ChEMBL document CHEMBL3227985, “N-Alkylated 2-aminotetralins: central dopamine-receptor stimulating activity” (J Med Chem, 1979) one finds ED50, Activity and Time data, which are given here for 28 molecules.

Data set [1] deals with Rattus norvegicus. The experiment in a line: Central dopamine receptor stimulating activity in Sprague-Dawley rat assessed as reduction in DOPA accumulation in limbic region of brain at 2 umol/kg, sc by spectrophotometric method. The data set is classed as functional. To be noted: Limbic system. The method, boiled down: (§1)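 Male Sprague-Dawley rats (200-350 g), reserpinized. Compounds dissolved in saline immediately before use, neutral pH, 10 mL/kg, given sc over a dose range. Aromatic-L-amino-acid decarboxylase inhibited (100 mg/kg). Dopa and 5-HTP accumulation measured spectrophotometrically in striatum, limbic forebrain and remaining hemispheral portions. ED50 = dose giving 50% of maximal reduction versus control portions, estimated from dose-response curves. Experiments run 9–12 a.m.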

The test system of data set [2] is Rattus norvegicus. Description: Central dopamine receptor stimulating activity in Sprague-Dawley rat assessed as reduction in DOPA accumulation in striatum of brain at 2 umol/kg, sc by spectrophotometric method. The data set is classed as functional. The method, boiled down:
as §1

The subject of data set [3] is Rattus norvegicus. The experiment in a line: Central noradrenaline receptor stimulating activity in Sprague-Dawley rat assessed as reduction in DOPA accumulation in hemispheral portion of cerebrum at 2 umol/kg, sc by spectrophotometric method. It counts as functional, organism-based. In short, it runs like this: as §1
Data set [4] deals with Rattus norvegicus. Description: Central serotonin receptor stimulating activity in Sprague-Dawley rat assessed as reduction in 5-HTP accumulation in limbic region of brain at 2 umol/kg, sc by spectrophotometric method. It counts as functional, organism-based. To be noted: Limbic system. The method, boiled down: as §1
Data set [5] concerns Rattus norvegicus. The experiment in a line: Central serotonin receptor stimulating activity in Sprague-Dawley rat assessed as reduction in 5-HTP accumulation in striatum of brain at 2 umol/kg, sc by spectrophotometric method. It counts as functional, organism-based. In short, it runs like this:
as §1

For data set [6], the system named is Rattus norvegicus. The experiment in a line: Central serotonin receptor stimulating activity in Sprague-Dawley rat assessed as reduction in 5-HTP accumulation in hemispheral portion of cerebrum at 2 umol/kg, sc by spectrophotometric method. The data set is classed as functional, organism-based. In short, it runs like this: as §1
Data set [7] has as its system Rattus norvegicus. Description: Central dopamine receptor stimulating activity in reserpenized Sprague-Dawley rat assessed as duration of action of motor activity at 2 umol/kg, sc measured 6 hrs post-reserpine challenge by motility meter analysis. It counts as functional. In short, it runs like this:
(§2)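 Male Sprague-Dawley rats (200-350 g) given reserpine 10 mg/kg ip 6 h before testing. Drug in saline, 2 µmol/kg sc in the neck. Rats then placed singly in photocell motility meters. Counts recorded per 5-min period until effect ceased (<10 counts/5 min), giving duration and AUC. Means of four to six recordings. Testing 1–6 p.m.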

For data set [8], the system named is Rattus norvegicus. Description: Central dopamine receptor stimulating activity in reserpenized Sprague-Dawley rat assessed as latency period of motor activity at 2 umol/kg, sc measured 6 hrs post-reserpine challenge by motility meter analysis. It counts as functional. The method, boiled down: as §2
Data set [9] has as its system Rattus norvegicus. Description: Toxicity in sc dosed Sprague-Dawley rat assessed as gross behaviour at ED50. To be noted: in vivo. It counts as organism-based.

What is called ED50 is the midpoint of the dose-response relation. As to `Br.CCNC1CCc2c(O)cccc2C1` (stereo not given), the ED50 in data set [1] worked out at 0.072 µmol/kg; in [2], 0.066 µmol/kg. For the same molecule, the result in data set [3], in data set [4], in data set [5] and in data set [6] was inactive. For the same molecule, the Time in data set [7] was determined as 50 min; in data set [8], 3 min. Also, the Activity entry in data set [9] is “Non-toxic”.

Consider `CCCCCN(CCC)C1CCc2c(O)cccc2C1.Cl` (stereo not given), for which the 50% effective dose (ED50) turned out to be 0.01 µmol/kg in data set [1] and 0.019 µmol/kg in data set [2]. Besides, the result in [3], in [4], in [5] and in [6] was inactive. For the same molecule, the values for the Time in data set [7] and in data set [8] were 75 min and 0 min, respectively. Further, the Activity result in data set [9] is given as “Non-toxic”.

Regarding `Br.CN(C)C1CCc2c(O)cccc2C1` (stereo not given), the values for the ED50 in [1] and in data set [2] were 0.39 µmol/kg and 0.19 µmol/kg, respectively. In addition, the outcome in data set [3], in data set [4], in [5] and in data set [6] was inactive. The Activity entry in data set [9] was “Non-toxic”.

Take `CCCN(CC(C)(C)C)C1CCc2c(cccc2OC)C1.Cl` (stereo not given): the ED50 in [1] and in data set [2] was 0.19 µmol/kg throughout. Moreover, the result in data set [3], in data set [4], in [5] and in data set [6] was inactive. Moreover, in [9], the Activity entry is listed as “Non-toxic”.

With `CCN(CC)C1CCc2c(cccc2OC)C1.Cl` (stereo not given), the result in [3], in [4], in data set [5] and in data set [6] was inactive. For the same molecule, the Activity entry in [9] is “Non-toxic”.

In the case of `CCN(C)C1CCc2c(cccc2OC)C1.Cl` (stereo not given), the result in data set [3], in data set [4], in data set [5] and in [6] was inactive. Moreover, the Activity result in data set [9] is “Non-toxic”.

For the molecule `Br.NC1CCc2c(O)cccc2C1` (stereo not given), the ED50 in data set [1] was greater than 5 µmol/kg. The result in data set [3], in data set [4], in data set [5] and in [6] was inactive. Further, in data set [9], the Activity result was “Non-toxic”.

For `CCNC1CCc2c(cccc2OC)C1.Cl` (stereo not given), the result in data set [3], in [4], in data set [5] and in data set [6] was inactive. Moreover, the Activity result in data set [9] is reported as “Non-toxic”.

`CCCNC1CCc2c(cccc2OC)C1.Cl` (stereo not given): the ED50 is 0.37 µmol/kg in data set [1] and 0.43 µmol/kg in data set [2]. Also, the outcome in data set [3], in data set [4], in data set [5] and in [6] was inactive. Moreover, the Activity result in data set [9] is reported as “Non-toxic”.

Consider `COc1cccc2c1CCC(N1CCCCC1)C2.Cl` (stereo not given), for which the result in [3], in [4], in data set [5] and in data set [6] was inactive. For the same molecule, in [9], the Activity result is reported as “Non-toxic”.

Turning to `CCCCCNC1CCc2c(cccc2OC)C1.Cl` (stereo not given), the outcome in [3], in data set [4], in data set [5] and in data set [6] was inactive. Besides, the Activity entry in [9] is listed as “Non-toxic”.

With `Br.CNC1CCc2c(O)cccc2C1` (stereo not given), the ED50 in data set [1] came to 1.1 µmol/kg; in [2], 1.2 µmol/kg. The result in data set [3], in data set [4], in data set [5] and in [6] was inactive. Besides, the Activity result in data set [9] is reported as “Non-toxic”.

In the case of `CCCN(CCC)C1CCc2c(ccc(OC)c2OC)C1.Cl` (stereo not given), the ED50 was 0.057 µmol/kg in data set [1] and 0.058 µmol/kg in data set [2]. Further, the result in [3], in data set [4], in data set [5] and in [6] was inactive. Further, the Activity entry in data set [9] is “Non-toxic”.

`CCCN(CCc1ccccc1)C1CCc2c(cccc2OC)C1.Cl` (stereo not given): the ED50 in [1] turned out to be 0.29 µmol/kg; in data set [2], 0.24 µmol/kg. Further, the result in data set [3], in data set [4], in data set [5] and in data set [6] was inactive. In addition, the Activity entry in [9] is given as “Non-toxic”.

Regarding `CNC1CCc2c(cccc2OC)C1.Cl` (stereo not given), the result in [3], in data set [4], in data set [5] and in [6] was inactive. Also, the Activity entry in data set [9] is reported as “Non-toxic”.

`Br.CCCCN(CCCC)C1CCc2c(O)cccc2C1` (stereo not given): the values for the 50% effective dose (ED50) in data set [1] and in data set [2] were 2.9 µmol/kg and 2.7 µmol/kg, respectively. Also, the result in data set [3], in data set [4], in [5] and in data set [6] was inactive. Moreover, the Activity result in [9] is given as “Non-toxic”.

Consider `CCCCCN(C)C1CCc2c(cccc2OC)C1.Cl` (stereo not given), for which the result in data set [3], in data set [4], in [5] and in data set [6] was inactive. Also, the Activity result in [9] is on record as “Non-toxic”.

On to `COc1cccc2c1CCC(N)C2.Cl` (stereo not given), for which the outcome in [3], in data set [4], in data set [5] and in [6] was inactive. For the same molecule, the Activity result in [9] is “Non-toxic”.

As for `COc1cccc2c1CCC(N(C)C)C2.Cl` (stereo not given), the result in data set [3], in [4], in [5] and in data set [6] was inactive. Further, the Activity entry in data set [9] was “Non-toxic”.

On to `Br.Oc1cccc2c1CCC(N1CCCCC1)C2` (stereo not given), for which the 50% effective dose (ED50) in data set [1] was greater than 5 µmol/kg. Also, the result in data set [3], in data set [4], in [5] and in [6] was inactive. Besides, the Activity result in [9] is reported as “Non-toxic”.

For the molecule `Br.CCCCNC1CCc2c(O)cccc2C1` (stereo not given), the median effective dose (ED50) in [1] is greater than 5 µmol/kg. Also, the outcome in data set [3], in data set [4], in data set [5] and in data set [6] was inactive. Besides, in data set [9], the Activity entry was “Non-toxic”.

For the molecule `CCCCN(CCCC)C1CCc2c(cccc2OC)C1.Cl` (stereo not given), the result in data set [3], in data set [4], in [5] and in data set [6] was inactive. The Activity entry in data set [9] was “Non-toxic”.

For `Br.CCCCCN(C)C1CCc2c(O)cccc2C1` (stereo not given), the ED50 is 0.37 µmol/kg in data set [1] and 0.28 µmol/kg in [2]. The result in data set [3], in [4], in data set [5] and in [6] was inactive. Further, the Activity result in data set [9] is “Non-toxic”.

For the molecule `Br.CCCCCNC1CCc2c(O)cccc2C1` (stereo not given), the ED50 in data set [1] is greater than 5 µmol/kg. Besides, the result in [3], in [4], in [5] and in data set [6] was inactive. The Activity entry in [9] is “Non-toxic”.

Turning to `Br.CC(C)NC1CCc2c(O)cccc2C1` (stereo not given), the ED50 in [1] was greater than 5 µmol/kg. Besides, the outcome in data set [3], in [4], in [5] and in data set [6] was inactive. The Activity entry in data set [9] is reported as “Non-toxic”.

For `CCCN(C(C)C)C1CCc2c(cccc2OC)C1.Cl` (stereo not given), the outcome in data set [3], in [4], in [5] and in data set [6] was inactive. In data set [9], the Activity result is given as “Non-toxic”.

Consider `COc1cccc2c1CCC(NC(C)C)C2.Cl` (stereo not given), for which the ED50 in [1] was greater than 5 µmol/kg. The outcome in data set [3], in data set [4], in data set [5] and in data set [6] was inactive. Further, the Activity result in data set [9] was “Non-toxic”.

For the molecule `CCCCNC1CCc2c(cccc2OC)C1.Cl` (stereo not given), the result in data set [3], in data set [4], in [5] and in data set [6] was inactive. Further, in data set [9], the Activity entry is recorded as “Non-toxic”.
